In ChEMBL document CHEMBL4689842, “EUbOPEN Chemogenomics Library wave 1” (2021):

Legend:
Type in all cases: toxicity, cell-based
U2OS [1] = assay: Incucyte cell viability with U2OS; details: human, 10 µM, compound concentration 10 uM; also: filed as whole numbers so only -1 and 0 and 1 occur
HEK-293T = assay: Incucyte cell viability with HEK293T; details: human, 10 µM, compound concentration 10 uM; also: filed as whole numbers so only -1 and 0 and 1 occur
U2OS [2] = assay: Multiplex assay against U2OS; details: human
Summary of the method: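 At seeding, live cells were stained with Hoechst33342, BioTracker Green Microtubule Cytoskeleton Dye, MitoTracker Red and Annexin V Alexa Fluor 680. After compound addition they were imaged on a CQ1 microscope at 37°C and 5% CO2, and CellPathfinder machine-learning gating sorted them into Hoechst high-intensity objects or normal cells, with normal cells further split into healthy, pyknosed or fragmented nuclei and pyknosed cells into mitotic or apoptotic. Tubulin, mitochondrial-mass and membrane-permeability phenotypes are given as per cents of cells with healthy nuclei.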

[3] = 0 h, replicate number 1, timepoint 0 hours
[4] = 12 h, replicate number 1, timepoint 12 hours
[5] = 18 h, replicate number 1, timepoint 18 hours
[6] = 24 h, replicate number 1, timepoint 24 hours
[7] = 12 h, 1 µM, compound concentration 1 uM, replicate 1
[8] = 12 h, 1 µM, compound concentration 1 uM, replicate 2
[9] = 12 h, 10 µM, compound concentration 10 uM, replicate 1
[10] = 12 h, 10 µM, compound concentration 10 uM, replicate 2
[11] = 24 h, 1 µM, compound concentration 1 uM, replicate 1
[12] = 24 h, 1 µM, compound concentration 1 uM, replicate 2
[13] = 24 h, 10 µM, compound concentration 10 uM, replicate 1
[14] = 24 h, 10 µM, compound concentration 10 uM, replicate 2
[15] = 48 h, 1 µM, compound concentration 1 uM, replicate 1
[16] = 48 h, 1 µM, compound concentration 1 uM, replicate 2
[17] = 48 h, 10 µM, compound concentration 10 uM, replicate 1
[18] = 48 h, 10 µM, compound concentration 10 uM, replicate 2

CC(C)N1CCC(C)(C)c2cc(C#Cc3ccc(C(=O)O)cc3)ccc21
Growth Rate (U2OS [1]; [3]): 0
Growth Rate (U2OS [1]; 6 h, replicate number 2, timepoint 6 hours): 0
Growth Rate (U2OS [1]; [4]): 1
Growth Rate (U2OS [1]; [5]): 1
Growth Rate (U2OS [1]; [6]): 1
Growth Rate (HEK-293T; [3]): 1
Growth Rate (HEK-293T; 0 h, replicate number 2, timepoint 0 hours): 0
Growth Rate (HEK-293T; 6 h, replicate number 1, timepoint 6 hours): 1
Growth Rate (HEK-293T; [4]): 0
Growth Rate (HEK-293T; [5]): 0
Growth Rate (HEK-293T; [6]): 0
Population Apoptotic (%) (U2OS [2]; [7]): 30%
Population Healthy Nuclei (%) (U2OS [2]; [7]): 74%
Population Hoechst High Intensity Objects (%) (U2OS [2]; [7]): 12%
Population Membrane Permeable-Phenotype (%) (U2OS [2]; [7]): 3%
Population Mitochondria Different-Phenotype (%) (U2OS [2]; [7]): 4%
Population Mitotic Cells (%) (U2OS [2]; [7]): 70%
Population Normal (%) (U2OS [2]; [7]): 88%
Population Pyknosed Nuclei (%) (U2OS [2]; [7]): 9%
Population Tubulin-Different-Phenotype (%) (U2OS [2]; [7]): 21%
Total Cell Count (U2OS [2]; [7]): 125
Population Apoptotic (%) (U2OS [2]; [8]): 20%
Population Fragmented Nuclei (%) (U2OS [2]; [8]): 16%
Population Healthy Nuclei (%) (U2OS [2]; [8]): 75%
Population Hoechst High Intensity Objects (%) (U2OS [2]; [8]): 13%
Population Membrane Permeable-Phenotype (%) (U2OS [2]; [8]): 6%
Population Mitochondria Different-Phenotype (%) (U2OS [2]; [8]): 15%
Population Mitotic Cells (%) (U2OS [2]; [8]): 80%
Population Normal (%) (U2OS [2]; [8]): 86%
Population Pyknosed Nuclei (%) (U2OS [2]; [8]): 8%
Population Tubulin-Different-Phenotype (%) (U2OS [2]; [8]): 20%
Total Cell Count (U2OS [2]; [8]): 69
Population Apoptotic (%) (U2OS [2]; [9]): 60%
Population Fragmented Nuclei (%) (U2OS [2]; [9]): 52%
Population Healthy Nuclei (%) (U2OS [2]; [9]): 43%
Population Hoechst High Intensity Objects (%) (U2OS [2]; [9]): 54%
Population Membrane Permeable-Phenotype (%) (U2OS [2]; [9]): 8%
Population Mitochondria Different-Phenotype (%) (U2OS [2]; [9]): 8%
Population Mitotic Cells (%) (U2OS [2]; [9]): 40%
Population Normal (%) (U2OS [2]; [9]): 45%
Population Pyknosed Nuclei (%) (U2OS [2]; [9]): 4%
Population Tubulin-Different-Phenotype (%) (U2OS [2]; [9]): 13%
Total Cell Count (U2OS [2]; [9]): 542
Population Apoptotic (%) (U2OS [2]; [10]): 0%
Population Fragmented Nuclei (%) (U2OS [2]; [10]): 55%
Population Healthy Nuclei (%) (U2OS [2]; [10]): 44%
Population Hoechst High Intensity Objects (%) (U2OS [2]; [10]): 71%
Population Membrane Permeable-Phenotype (%) (U2OS [2]; [10]): 4%
Population Mitochondria Different-Phenotype (%) (U2OS [2]; [10]): 14%
Population Mitotic Cells (%) (U2OS [2]; [10]): 0%
Population Normal (%) (U2OS [2]; [10]): 28%
Population Pyknosed Nuclei (%) (U2OS [2]; [10]): 0%
Population Tubulin-Different-Phenotype (%) (U2OS [2]; [10]): 28%
Total Cell Count (U2OS [2]; [10]): 327
Population Apoptotic (%) (U2OS [2]; [11]): 54%
Population Fragmented Nuclei (%) (U2OS [2]; [11]): 11%
Population Healthy Nuclei (%) (U2OS [2]; [11]): 80%
Population Hoechst High Intensity Objects (%) (U2OS [2]; [11]): 7%
Population Membrane Permeable-Phenotype (%) (U2OS [2]; [11]): 1%
Population Mitochondria Different-Phenotype (%) (U2OS [2]; [11]): 5%
Population Mitotic Cells (%) (U2OS [2]; [11]): 45%
Population Normal (%) (U2OS [2]; [11]): 92%
Population Pyknosed Nuclei (%) (U2OS [2]; [11]): 7%
Population Tubulin-Different-Phenotype (%) (U2OS [2]; [11]): 12%
Total Cell Count (U2OS [2]; [11]): 156
Population Apoptotic (%) (U2OS [2]; [12]): 50%
Population Fragmented Nuclei (%) (U2OS [2]; [12]): 18%
Population Healthy Nuclei (%) (U2OS [2]; [12]): 76%
Population Hoechst High Intensity Objects (%) (U2OS [2]; [12]): 4%
Population Membrane Permeable-Phenotype (%) (U2OS [2]; [12]): 3%
Population Mitochondria Different-Phenotype (%) (U2OS [2]; [12]): 10%
Population Mitotic Cells (%) (U2OS [2]; [12]): 50%
Population Normal (%) (U2OS [2]; [12]): 95%
Population Pyknosed Nuclei (%) (U2OS [2]; [12]): 5%
Population Tubulin-Different-Phenotype (%) (U2OS [2]; [12]): 18%
Total Cell Count (U2OS [2]; [12]): 81
Population Apoptotic (%) (U2OS [2]; [13]): 70%
Population Fragmented Nuclei (%) (U2OS [2]; [13]): 47%
Population Healthy Nuclei (%) (U2OS [2]; [13]): 49%
Population Hoechst High Intensity Objects (%) (U2OS [2]; [13]): 48%
Population Membrane Permeable-Phenotype (%) (U2OS [2]; [13]): 4%
Population Mitochondria Different-Phenotype (%) (U2OS [2]; [13]): 6%
Population Mitotic Cells (%) (U2OS [2]; [13]): 30%
Population Normal (%) (U2OS [2]; [13]): 51%
Population Pyknosed Nuclei (%) (U2OS [2]; [13]): 3%
Population Tubulin-Different-Phenotype (%) (U2OS [2]; [13]): 14%
Total Cell Count (U2OS [2]; [13]): 566
Population Apoptotic (%) (U2OS [2]; [14]): 100%
Population Fragmented Nuclei (%) (U2OS [2]; [14]): 49%
Population Healthy Nuclei (%) (U2OS [2]; [14]): 47%
Population Hoechst High Intensity Objects (%) (U2OS [2]; [14]): 66%
Population Membrane Permeable-Phenotype (%) (U2OS [2]; [14]): 3%
Population Mitochondria Different-Phenotype (%) (U2OS [2]; [14]): 3%
Population Mitotic Cells (%) (U2OS [2]; [14]): 0%
Population Normal (%) (U2OS [2]; [14]): 33%
Population Pyknosed Nuclei (%) (U2OS [2]; [14]): 2%
Population Tubulin-Different-Phenotype (%) (U2OS [2]; [14]): 26%
Total Cell Count (U2OS [2]; [14]): 352
Population Apoptotic (%) (U2OS [2]; [15]): 25%
Population Fragmented Nuclei (%) (U2OS [2]; [15]): 6%
Population Healthy Nuclei (%) (U2OS [2]; [15]): 90%
Population Membrane Permeable-Phenotype (%) (U2OS [2]; [15]): 3%
Population Mitochondria Different-Phenotype (%) (U2OS [2]; [15]): 5%
Population Mitotic Cells (%) (U2OS [2]; [15]): 75%
Population Pyknosed Nuclei (%) (U2OS [2]; [15]): 3%
Population Tubulin-Different-Phenotype (%) (U2OS [2]; [15]): 17%
Total Cell Count (U2OS [2]; [15]): 245
Population Apoptotic (%) (U2OS [2]; [16]): 33%
Population Fragmented Nuclei (%) (U2OS [2]; [16]): 14%
Population Healthy Nuclei (%) (U2OS [2]; [16]): 83%
Population Hoechst High Intensity Objects (%) (U2OS [2]; [16]): 6%
Population Membrane Permeable-Phenotype (%) (U2OS [2]; [16]): 4%
Population Mitochondria Different-Phenotype (%) (U2OS [2]; [16]): 9%
Population Mitotic Cells (%) (U2OS [2]; [16]): 66%
Population Normal (%) (U2OS [2]; [16]): 93%
Population Pyknosed Nuclei (%) (U2OS [2]; [16]): 2%
Population Tubulin-Different-Phenotype (%) (U2OS [2]; [16]): 20%
Total Cell Count (U2OS [2]; [16]): 122
Population Apoptotic (%) (U2OS [2]; [17]): 30%
Population Fragmented Nuclei (%) (U2OS [2]; [17]): 38%
Population Healthy Nuclei (%) (U2OS [2]; [17]): 57%
Population Hoechst High Intensity Objects (%) (U2OS [2]; [17]): 38%
Population Membrane Permeable-Phenotype (%) (U2OS [2]; [17]): 1%
Population Mitochondria Different-Phenotype (%) (U2OS [2]; [17]): 10%
Population Mitotic Cells (%) (U2OS [2]; [17]): 69%
Population Normal (%) (U2OS [2]; [17]): 61%
Population Pyknosed Nuclei (%) (U2OS [2]; [17]): 3%
Population Tubulin-Different-Phenotype (%) (U2OS [2]; [17]): 12%
Total Cell Count (U2OS [2]; [17]): 653
Population Apoptotic (%) (U2OS [2]; [18]): 100%
Population Fragmented Nuclei (%) (U2OS [2]; [18]): 44%
Population Healthy Nuclei (%) (U2OS [2]; [18]): 55%
Population Hoechst High Intensity Objects (%) (U2OS [2]; [18]): 57%
Population Membrane Permeable-Phenotype (%) (U2OS [2]; [18]): 2%
Population Mitochondria Different-Phenotype (%) (U2OS [2]; [18]): 8%
Population Mitotic Cells (%) (U2OS [2]; [18]): 0%
Population Normal (%) (U2OS [2]; [18]): 42%
Population Pyknosed Nuclei (%) (U2OS [2]; [18]): 0%
Population Tubulin-Different-Phenotype (%) (U2OS [2]; [18]): 28%
Total Cell Count (U2OS [2]; [18]): 411
